# Experimental data as given in publication PMC11698471 (Neuropharmacology, 2022).
# Tests used:
# [1] = tested on: MPTP-treated parkinsonian macaques; experiment: L-Dopa responses of the parkinsonian macaques; type: in vivo, Macaca Mulatta and Fascicularis
# [2] = Plasma pharmacokinetics in awake macaques; type: in vivo, Macaca Mulatta and Fascicularis; settings: suboptimal L-DOPA + PDE9i 5 mg/kg vs PDE9i vehicle
# Procedure, shortened: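 Two awake, chair-trained MPTP-parkinsonian macaques from the behavioural cohort were restrained unsedated. Test compound (s.c., 5 mg/kg, or 0 mg/kg vehicle) was given with each animal's sub-optimal s.c. L-DOPA methyl ester/benserazide dose. Saphenous vascular-port blood was drawn pre-injection and at 60, 120 and 180 min. Each treatment was given twice, and samples were processed in duplicate. Plasma was stored at −80°C for LC/MS.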
# [3] = tested on: MPTP-treated parkinsonian macaques; experiment: PDE9i - L-DOPA co-administration trial in MPTP parkinsonian macaques; type: in vivo, Macaca Mulatta and Fascicularis; settings: L-DOPA suboptimal dose s.c. alone, typical average
# [4] = tested on: PDE 9, 10, and 11; settings: cited from earlier work
# [5] = tested on: L-DOPA-induced abnormal involuntary movements; settings: rodents; ref Giorgi et al., 2008; Picconi et al., 2011; cited from earlier work
# [6] = tested on: PDE 5 and 6; settings: cited from earlier work
Compound,"LID (dyskinesia score at peak-dose effect of L-dopa) ([1]; monkey 1, scale 0 to 27)","MDS ON (motor disability score at the peak-dose effect of L-dopa) ([1]; monkey 1, scale 0 to 39, MDS OFF 17)","LID (dyskinesia score at peak-dose effect of L-dopa) ([1]; monkey 2, scale 0 to 27)","MDS ON (motor disability score at the peak-dose effect of L-dopa) ([1]; monkey 2, scale 0 to 39, MDS OFF 17)","LID (dyskinesia score at peak-dose effect of L-dopa) ([1]; monkey 3, scale 0 to 27)","MDS ON (motor disability score at the peak-dose effect of L-dopa) ([1]; monkey 3, scale 0 to 39, MDS OFF 19)","LID (dyskinesia score at peak-dose effect of L-dopa) ([1]; monkey 4, scale 0 to 27)","MDS ON (motor disability score at the peak-dose effect of L-dopa) ([1]; monkey 4, scale 0 to 39, MDS OFF 22)","LID (dyskinesia score at peak-dose effect of L-dopa) ([1]; monkey 5, scale 0 to 27)","MDS ON (motor disability score at the peak-dose effect of L-dopa) ([1]; monkey 5, scale 0 to 39, MDS OFF 23)","LID (dyskinesia score at peak-dose effect of L-dopa) ([1]; monkey 6, scale 0 to 27)","MDS ON (motor disability score at the peak-dose effect of L-dopa) ([1]; monkey 6, scale 0 to 39, MDS OFF 23.5)",plasma levels of L-DOPA with PDE9i addition [2],"response duration (""on"" state) [3] [min]","affinity for PDE 9, 10, and 11 [4]",L-DOPA-induced abnormal involuntary movements [5],affinity for PDE 5 and 6 [6]
N[C@@H](Cc1ccc(O)c(O)c1)C(=O)O [L-DOPA],13,1.5,11.5,1.5,10,3.5,9,4.5,7,8.5,11,3.5,remained unchanged,~100,–,–,–
CCCOc1ccccc1-c1nc2nn[nH]c2c(=O)[nH]1 [zaprinast],–,–,–,–,–,–,–,–,–,–,–,–,–,–,weak,reduction of L-DOPA-induced abnormal involuntary movements,moderate
